Legend:
[1] = tested on: MS2 coat protein; assay: apparent Kd, MS2 coat protein; higher = weaker binding; RNA-MaP array; tryptophan 2.4 mM where present; conditions: designed as: ON switch for tryptophan
In short: (§1)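 Binding was read on Illumina sequencing-chip clusters where stalled E. coli RNA polymerase had transcribed each design. A titration of SNAP-549-labelled MS2 coat protein began at 0.7 or 1.5 nM and doubled to 3 µM, once without ligand and once with constant ligand, in 100 mM Tris-HCl pH 7.5, 80 mM KCl, 4 mM MgCl2, BSA, DTT, yeast tRNA and Tween-20. The apparent Kd is the median of filtered per-cluster binding-curve fits, based on green signal normalised to red-channel RNA signal and control-cluster median Fmax.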

[2] = tested on: MS2 coat protein; assay: apparent Kd, MS2 coat protein; higher = weaker binding; RNA-MaP array; theophylline 2 mM where present
In short: as §1

[3] = designed as: ON switch for theophylline, no ligand
[4] = ligand present: theophylline, designed as: ON switch for theophylline
[5] = designed as: OFF switch for theophylline, no ligand
[6] = ligand present: theophylline, designed as: OFF switch for theophylline

Sequence	apparent Kd [2, 3]	apparent Kd [2, 4]	apparent Kd [2, 5]	apparent Kd [2, 6]	other results
GGGAGAUAGGCGGCCGCCACUGAUUUUCAUAUAUAUAUAACAUGAGGAUCACCCAUGUAGAUAUACAGGACCGGGCCUAUUUUUU	–	–	–	–	apparent Kd ([1]; no ligand): 17.4 nM; apparent Kd ([1]; ligand present: tryptophan): 16.2 nM
UUAGAUAUGACGGAUACCAGCGUGUUGUAGAACAUGAGGAUCACCCAUGUAGUGAUCAUGCGCCCUUGGCAGCUGGUAUGUUUGG	262 nM	829 nM	–	–	–
ACUAGUUGUGCAGAUACCAGACAUGAGGAUCACCCAUGUUUGGGAUGUUCGCAUCUUCCUGUCCCUUGGCAGCUGUACAUCUAGA	–	–	82.5 nM	44.6 nM	–
AGAUGCCACUGUGGAUAGCACGAUGCCGAUACCAGCUAGGAAACUAGCCCUUGGCAGCGGUACAUGAGGAUCACCCAUGUAUCCU	–	–	–	75 nM	–
AUAGUCUAGAGUGAUACCAGACAACAUGAGGAUCACCCAUGUAGCAUAUGGUUAUCAUGAGUCCCUUGGCAGCACGCAUGUAUAG	–	–	12.3 nM	55.8 nM	–
ACAUGAGGAUCCGAUACCAGCCACAUGAGGAUCACCCAUGUAGUACAUGAGGAUCACCCAGGCCCUUGGCAGCGGACAUGAGGAU	–	–	178 nM	1900 nM	–
ACAUCCAGGUUAAUCGUGGACAUGGUCGAUACCAGUAUUUUAAUCUACCCUUGGCAGCGACAUGAGGAUCACCCAUGUGCGAUGA	–	–	14.3 nM	31.4 nM	–
AUUUAUAGUUGUGAUACCAGACUUACAUGAGGAUCACCCAUGUUACUUAAAUGUUUUGAUGUCCCUUGGCAGCACUGUUUUUUUA	–	–	16.6 nM	–	–
AUCGUACCUAAUGAUACCAGCAAGUGAUCAUAACAUGAGGAUCACCCAUGUAAUCAGUGAUGCCCUUGGCAGCAUAAUCGUUACA	163 nM	127 nM	–	–	–
CGAUCUUUCGAAAGAAGGAUCGAUUCUGAUACCAGAGACGAAAGUCUCCCUUGGCAGCAGUGCCAACAUGAGGAUCACCCAUGUA	22.4 nM	21.3 nM	–	–	–
ACACAUGAGGAUCACCCAUGUCCAAUAGAUACCAGUGAUACGGUGCACCCUUGGCAGCUGUUACUGAGUGAUGGUUCCCUCGGAA	67.6 nM	97.1 nM	–	–	–
UAUUUGGUGCGCGAGCGUUGGAUAAUUGAUACCAGUGAAGAAGAGCGCCCUUGGCAGCGAAUCCUAACAUGAGGAUCACCCAUGU	41 nM	56.7 nM	–	–	–
ACCUACACGGAGACGUGUAGGAGUAAUGAUACCAGCAUGGAGACAUGCCCUUGGCAGCGUUACAUGAGGAUCACCCAUGUACGUU	–	–	10.2 nM	14.1 nM	–
CUUGGUAGAUCCUAGCUGCCAAGAGGUGAUACCAGCAUCGAAAGAUGCCCUUGGCAGCACCAACAUGAGGAUCACCCAUGUAAUA	70.7 nM	339 nM	–	–	–
AUAAGUAUGUUUUCGUGUUUUAUUACAGAUACCAGACUAUACGUUGUCCCUUGGCAGCUGGAUUACAUGAGGAUCACCCAUGUUG	–	–	23.1 nM	53 nM	–
GAUGAUAUUGCAGAUACCAGACACAUGAGGAUCACCCAUGUCGUUGGGUAGCUGGGUCGUGUCCCUUGGCAGCUGCGAUAUCAUC	–	–	23.3 nM	138 nM	–
AAAAUAAAUAAAACACGUAACAUGAAGGAUACCAGACAGGAAACUGUCCCUUGGCAGCCUCUACAUGAGGAUCACCCAUGUCGUG	–	30.8 nM	–	–	–
CUAGGAAACUAGUAAGGGUGGUAUUGAGAUACCAGUACAGAAAUGUACCCUUGGCAGCUCACUGCAACAUGAGGAUCACCCAUGU	–	–	24.1 nM	55.9 nM	–
GCAAUACAUGAGGAUCACCCAUGUGCAGAUACCAGAGGUGCGUGCCUCCCUUGGCAGCUGCGACGCUCUGGAAGCUUGUGUGUCU	–	–	19.4 nM	25.2 nM	–
AACUGGAAAAGUGAUACCAGAGACAUGAGGAUCACCCAUGUACAUGAGGAUCACCCAUGUCUCCCUUGGCAGCACAAAAGGGAGA	–	–	30.6 nM	64.8 nM	–
AUUUUUCUAUCAGAUACCAGACAACUCCAAACAUGAGGAUCACCCAUGUAUUGGGUGUUCGUCCCUUGGCAGCUGUUAAUGUUAA	16.9 nM	9.41 nM	–	–	–
ACGAUACGACAUGAGGAUCACCCAUGUGAUACCAGCCUGGAAACAGGCCCUUGGCAGCACAAAUACUCCAGAAACGUAUCGAAAA	–	–	204 nM	469 nM	–
ACAUGAGGAUCACCCAUGUCUGCCACUGAUACCAGCGGAAGAAAACGCCCUUGGCAGCAGAACAUGAGGAUCACCCAUGUAGGCU	274 nM	–	–	–	–
CGAAUACCAAUUGAUACCAGCAUGUUAACAUGAGGAUCACCCAUGUUAAGGAUAACAUAAUGCCCUUGGCAGCAACGUAAAUUCG	22.9 nM	13.5 nM	–	–	–
GGAUAGAUAGGAGAUACCAGAUACAUAAACAUGAGGAUCACCCAUGUGUCUGCACUAAGUAUCCCUUGGCAGCUCGGAGAUCUGA	17.6 nM	15 nM	–	–	–
UGACAUUGCUGCGAUACCAGACAUGAGGAUCACCCAUGUACCAAGGUACCCGAAAGGAAUGUCCCUUGGCAGCGCAGCAAUGUCU	–	–	9.4 nM	21.2 nM	–
AGACAUGAGGAUCACCCAUGUAGUAUGGAUACCAGAUCCAGAUUUAUCCCUUGGCAGCUGUGGUACAGCGAUGGAUUGCUCCUAG	–	–	38 nM	39.8 nM	–

Reference: the EternaBench riboswitch data
